Screening results (PubChem BioAssay)
A selection: hits, their analogues and other compounds. The true share with any hit is near 4.9%.
STAT1 inh: STAT1 signaling inhibition. NIH 3T3 STAT1-luciferase reporter, IFN-gamma, luminescence. AID 920. actives 0.35% (n = 200,000). inhibition, % at 5.5 µM;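 active = inhibition above a set limit, the mean inhibition across all tested compounds plus 3 SD, cut at about 34% in these data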
APP 5'UTR act: APP 5'UTR luciferase reporter activation. activation, % at 2 µM. SH-SY5Y APP 5'UTR luciferase reporter, luminescence; zero percent = DMSO vehicle wells. actives 1% (n = 190,000);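 active = activation above a set limit, based on mean plus 3 SD of controls, cut at about 140% in these data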
STAT3 inh-1: STAT3 signaling inhibition | U3A cells, IL-6 STAT3-luciferase reporter, luminescence; host cell line lacks STAT1 | actives 0.89% (n = 190,000) | inhibition, % at 5.5 µM;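 active = inhibition above the mean inhibition across all screened compounds plus 3 SD, cut at about 44% in these data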
NF-kB neuron act: raises NF-kB expression in human neuronal cells. NF-kB reporter expression; active compounds read high. actives 1.6% (n = 190,000). AID 1239. fold change at 12.5 µM; in the data active = fold change above about 3.3
STAT1 act: STAT1 signaling activation; NIH 3T3 STAT1-luciferase reporter, IFN-gamma, luminescence; 100% = IFN-gamma alone, no compound; actives 2.6% (n = 200,000); AID 932; activation (% of control), % at 5.5 µM;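 active = activation above the screen-wide mean activation plus 3 SD, cut at about 130% in these data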
STAT3 act: increases IL-6 driven STAT3 reporter signal; U3A cells, IL-6 STAT3-luciferase reporter, luminescence; 100% = signal with IL-6 EC80 alone; activation (% of control), % at 5.6 µM; actives 0.91% (n = 190,000); AID 871;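 active = activation above the screen-wide mean of compound activation plus 3 SD, cut at about 130% in these data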
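system = STAT3-luciferase reporter U3A cells | reagent = IL-6 stimulus at 33 ng/mL final | timing = 1 h compound pre-exposure, 6 h IL-6 stimulation, 37 °C | measured by = luminescence | evaluation = % activation versus median of IL-6-stimulated wells | control set = IL-6-only wells as 100% reference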
STAT3 inh-2: STAT3 inhibition, confirmation assay; shares compounds with STAT3 inh-1; inhibition, % at 5.7 µM; AID 1265; actives 45% (n = 1,200); U3A cells, IL-6 STAT3 luciferase reporter, luminescence; cell line lacks STAT1;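 active = inhibition above the hit cutoff computed for the primary STAT3 screen, cut at about 44% in these data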
NFkB inh 2: counter-screen for STAT3 inhibitors: NF-kappaB inhibition. shares compounds with STAT3 inh-1. HEK293T NF-kB luciferase reporter, TNF-alpha induced. inhibition, % at 5.7 µM. actives 36% (n = 1,200);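 active = inhibition above the mean of solvent-only control wells plus 3 SD, cutoff set per campaign, cut at about 13% in these data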
STAT1 inh STAT3c: STAT1 inhibition in STAT3 inhibitor counter-screen | shares compounds with STAT3 inh-1 | NIH 3T3 STAT1-luciferase reporter, IFN-gamma induced, luminescence | inhibition, % at 5.7 µM | actives 27% (n = 1,200) | AID 1317;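 active = inhibition above the mean plus 3 SD of solvent-only control wells, limit set per screening run, cut at about 16% in these data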
Each line names hits and unclear results; the compound was inactive in the other large screens (follow-up assays come after a bar, where shown).

Cc1cnc(NC(=O)c2nn(C)cc2[N+](=O)[O-])s1	STAT3 inh-1 58 | STAT3 inh-2 inactive | NFkB inh 2 inactive | STAT1 inh STAT3c inactive
CC1CCCCC1NS(=O)(=O)c1ccc(S(=O)(=O)NCc2ccncc2)cc1 (stereo unspecified)	STAT3 inh-1 73 | STAT3 inh-2 48 | NFkB inh 2 inactive | STAT1 inh STAT3c inactive
CCCN1C(=O)c2cc(C(=O)Nc3ccc(OC)cc3OC)ccc2C1Nc1ccc(OC)cc1OC (stereo unspecified)	none
COc1cc(NC(=O)Cc2nn(C)c(=O)c3ccccc23)cc(OC)c1	STAT3 inh-1 48 | STAT3 inh-2 inactive | NFkB inh 2 inactive | STAT1 inh STAT3c 17
CC(NC(=O)c1cccs1)c1nnc(SCc2ccc(Cl)cc2Cl)n1C (stereo unspecified)	none
O=C(C[n+]1ccc(C(=O)N/N=C/c2ccc(Cl)cc2Cl)cc1)c1ccccc1	none
COc1ccc(-n2cc(C(=O)c3ccccc3O)cn2)cc1	APP 5'UTR act 236, STAT3 inh-1 65, NF-kB neuron act 3.9 | STAT3 inh-2 inactive | NFkB inh 2 inactive | STAT1 inh STAT3c inactive
Cc1ccc(-n2c(SCn3nnc4ccccc4c3=O)nnc2-c2cccnc2)c(C)c1	none
Cc1ccc(-c2cnc3cc(C)nn3c2)cc1	APP 5'UTR act 146.7, STAT3 inh-1 69.1, NF-kB neuron act 5.67 | STAT3 inh-2 inactive | NFkB inh 2 inactive | STAT1 inh STAT3c inactive
O=C(CCSCCC(=O)Nc1ccccc1F)Nc1ccccc1F	none
Brc1ccc(-c2cn3nc4c(nc3n2)CCCC4)cc1	APP 5'UTR act 186, STAT3 inh-1 77 | STAT3 inh-2 inactive | NFkB inh 2 inactive | STAT1 inh STAT3c inactive
CCOC(=O)c1ccc2nc(NC(=O)c3ccco3)sc2c1	APP 5'UTR act 277, STAT3 inh-1 54, NF-kB neuron act 4.6 | STAT3 inh-2 inactive | NFkB inh 2 inactive | STAT1 inh STAT3c inactive
Cc1ccc(S(=O)(=O)Nc2ccc3c(c2)ncn3C(C)(C)C)cc1	none
C/C(=N/NC(=O)c1cccs1)c1c(C)[nH]n(-c2nc3ccccc3s2)c1=O	STAT3 inh-1 56 | STAT3 inh-2 inactive | NFkB inh 2 inactive | STAT1 inh STAT3c inactive
CC(C)COc1ccc(C(=O)Nc2scc(-c3ccc(Cl)cc3Cl)c2C(N)=O)cc1	STAT3 inh-1 49 | STAT3 inh-2 inactive | NFkB inh 2 inactive | STAT1 inh STAT3c inactive
Cc1nn(-c2ccccc2)c(C)c1C(=O)OCC(=O)c1c(N)n(CC(C)C)c(=O)n(C)c1=O	STAT3 inh-1 44.4 | STAT3 inh-2 66.0 | NFkB inh 2 13.7 | STAT1 inh STAT3c inactive
CCOc1ccc2nc(NC(=O)c3ccoc3C)sc2c1	APP 5'UTR act 168, STAT3 inh-1 79, NF-kB neuron act 3.5 | STAT3 inh-2 47 | NFkB inh 2 14 | STAT1 inh STAT3c inactive
O=C(Nc1cccc(C(F)(F)F)c1)c1cc(-c2ccc(F)cc2)on1	none
Cn1c(SCc2cccnc2)nc2c(c1=O)SCC2	none
Cc1cccc(C)c1NC(=O)CCn1cnc2ccccc2c1=O	none
CCC(=O)c1ccc(OCc2ccc(C(=O)OC)cc2)c(OC)c1	none
Fc1cccc(Cc2noc(CN3CCCCC3c3ccccn3)n2)c1 (stereo unspecified)	none
CCOc1cc(S(=O)(=O)NCc2ccncc2)ccc1Cl	STAT3 inh-1 84 | STAT3 inh-2 85 | NFkB inh 2 34 | STAT1 inh STAT3c 27
CSc1ccccc1C(=O)NCCSc1ccccc1	none
CC(=O)c1sc(NC(=O)C2COc3ccccc3O2)nc1C (stereo unspecified)	STAT3 inh-1 74 | STAT3 inh-2 inactive | NFkB inh 2 inactive | STAT1 inh STAT3c inactive
O=C(O)CCC(=O)Nc1ccccc1C(=O)N1CCN(c2ccc(Cl)cc2)CC1	none
COc1ccc(NC(=O)C(NC(=O)c2ccc(=O)[nH]c2)c2ccc(OC)cc2)cc1 (stereo unspecified)	none
Cc1ccc(C(C)C)c(OCC(=O)NNC(=O)C(C(C)C)N2C(=O)c3ccccc3C2=O)c1 (stereo unspecified)	none
Cc1ccc(-n2c(SCC(=O)N3CCCc4ccccc43)nnc2-c2cccnc2)c(C)c1	none
CN=C1S/C(=C\c2cc(C)n(-c3ccccc3F)c2C)C(=O)N1C	STAT3 inh-1 56 | STAT3 inh-2 inactive | NFkB inh 2 inactive | STAT1 inh STAT3c inactive
COc1ccc(-c2nsc3c(N4CCCCC4)ncnc23)cc1	STAT3 inh-1 102 | STAT3 inh-2 75 | NFkB inh 2 60 | STAT1 inh STAT3c inactive
Cc1nc(C)c(C(=O)Nc2ncc([N+](=O)[O-])s2)o1	STAT3 inh-1 68 | STAT3 inh-2 inactive | NFkB inh 2 inactive | STAT1 inh STAT3c inactive
Cc1nn(-c2ccccc2)c(Cl)c1/C=N/Nc1nnc(C)c(=O)[nH]1	none
COc1cc([N+](=O)[O-])ccc1NC(=O)Nc1ccc2c(c1)OCCO2	none
COc1ccccc1/C=C/C(=O)N1CCOCC1	none
O=C(CN1C(=O)CC(c2ccco2)Sc2ccccc21)NC1CCCCC1 (stereo unspecified)	none (no result: STAT3 inh-1, STAT3 act)
Cc1oc(-c2ccc(Cl)cc2)nc1CN1CCCC(C(=O)N2CCN(C(=O)c3ccco3)CC2)C1 (stereo unspecified)	STAT3 inh-1 79 (no result: APP 5'UTR act) | STAT3 inh-2 72 | NFkB inh 2 26 | STAT1 inh STAT3c inactive
CCNc1nc(NC(C)(C)C)nc(Oc2ccc(=O)n(-c3ccccc3)n2)n1	none
Cc1cc(C)n(C(=O)COc2ccc([N+](=O)[O-])cc2)n1	none
COc1ccc(CNC(=O)Cc2nn(C)c(=O)c3ccccc23)cc1	STAT3 inh-1 51 | STAT3 inh-2 48 | NFkB inh 2 13 | STAT1 inh STAT3c 25
COc1ccc(C(=O)n2c(-c3ccco3)nc3ccccc32)cc1	none
Cc1cc(C)cc(-n2ccnc2SCC(=O)O)c1	none
CC(C)=CC(=O)Nc1nnc(C)s1	none
Cc1nc2ccc(NC(=O)c3ccc(Br)o3)cc2s1	NF-kB neuron act 3.44, STAT1 act 145.3
CCCCC[n+]1cccc2c3ccccc3ccc21	STAT3 inh-1 73 | STAT3 inh-2 66 | NFkB inh 2 21 | STAT1 inh STAT3c 24
Cc1cc(C(=O)Cn2nnc3ccccc3c2=O)c(C)n1Cc1cccs1	APP 5'UTR act 222.7, STAT3 inh-1 46.3 | STAT3 inh-2 inactive | NFkB inh 2 inactive | STAT1 inh STAT3c inactive
